Results published in ChEMBL document CHEMBL4373678, “Development of hydroxamate-based histone deacetylase inhibitors of bis-substituted aromatic amides with antitumor activities” (Medchemcomm, 2019).
Activity calls are given as the source filed them. No cut-off for these calls is given here.

Legend:
[1] = species: Homo sapiens; conditions: at 0.5 µM;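 note: HDAC activity measured in a nuclear extract, with percent inhibition expressed against control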
[2] = molecular target: T1, Histone deacetylase 1 (Homo sapiens, UniProt Q13547); assay: Inhibition of recombinant HDAC1 (unknown origin) expressed in baculovirus expression system using Ac-peptide-AMC as substrate preincubated for 15 mins followed by substrate addition by fluorescence based protease coupled assay
[3] = molecular target: T1, Histone deacetylase 1; assay: Potency index, ratio of SAHA IC50 to compound IC50 for inhibition of recombinant HDAC1 (unknown origin) expressed in baculovirus expression system
[4] = system: MDA-MB-231; assay: Antiproliferative activity against human MDA-MB-231 cells assessed as reduction in cell viability after 48 hrs by SRB assay; format: functional, cell-based; conditions: MDA-MB-231, 48 h
[5] = system: MCF7; assay: Antiproliferative activity against human MCF7 cells assessed as reduction in cell viability after 48 hrs by SRB assay; format: functional, cell-based; conditions: MCF7, 48 h
[6] = system: A549; assay: Antiproliferative activity against human A549 cells assessed as reduction in cell viability after 48 hrs by SRB assay; format: functional, cell-based; conditions: A549, 48 h
How it was run: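 A549 cells in RPMI 1640 with 10% FBS at 37 °C, 5% CO₂, seeded 24 h before treatment at various concentrations. Cells were fixed with 10% TCA for 1 h at 4 °C and stained with 0.4% SRB for 5 min at room temperature. After 1% acetic acid washes, dye was dissolved in 10 mM Tris and A540 read. IC50 from three independent experiments in triplicate, mean ± SD.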

[7] = system: MCF-10A; assay: Cytotoxicity against human MCF10A cells assessed as reduction in cell viability after 48 hrs by SRB assay; format: ADME, cell-based
[8] = Cytotoxicity against human MCF10F cells assessed as reduction in cell viability after 48 hrs by SRB assay; format: ADME, cell-based; conditions: MCF-10F
[9] = system: BEAS-2B; assay: Cytotoxicity against human BEAS2B cells assessed as reduction in cell viability after 48 hrs by SRB assay; format: ADME, cell-based
[10] = system: A549; assay: Inhibition of colony formation in human A549 cells at 1 to 2.5 uM after 7 days by crystal violet staining based assay; format: functional, cell-based
How it was run: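 A549 cells plated at 800 per 35 mm dish and treated for one week, with medium replenished every 24 h. Cells were washed with PBS, fixed in methanol and stained with 1% crystal violet for 15 min. Colonies were counted. Triplicate, repeated three times.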

[11] = system: A549; assay: Antimetastatic activity in human A549 cells reduction in cell migration after 24 hrs by wound healing assay; format: functional, cell-based
How it was run: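 A549 cells (1.5x10⁵) plated in 6-well dishes and grown overnight to confluent monolayers. Monolayers were wounded with a pipette tip, then treated at various concentrations for 24 h. Wounds were photographed at 0, 12 and 24 h and migration distance measured. Result is % wound closure relative to 0 h. Triplicate, repeated three times.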

[12] = molecular target: T1, Histone deacetylase 1; assay: Inhibition of HDAC1 in human A549 cells assessed as increase in H3 acetylation after 24 hrs by immunoblot analysis; format: cell-based
How it was run: (§1)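 A549 cells exposed to 1.0, 2.5 and 5.0 µM for 24 h, then immunoblotted for acetylated histone H3 and H4. RIPA lysates (35 µg) run on 15% SDS-PAGE and transferred to PVDF. Primary antibody 1:1000 overnight at 4 °C, HRP secondary 1:20000, ECL. Densitometry relative to β-actin; three independent experiments.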

[13] = molecular target: T1, Histone deacetylase 1; assay: Inhibition of HDAC1 in human A549 cells assessed as increase in H4 acetylation after 24 hrs by immunoblot analysis; format: cell-based
How it was run: as §1

[14] = system: A549; assay: Induction of cell cycle arrest in human A549 cells assessed as accumulation at G2/M phase at 5 uM after 24 hrs by PI/RNaseA staining based flow cytometry analysis relative to control; format: functional
How it was run: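 A549 cells treated for 24 h, with vehicle as control. Cells were fixed in 70% ice-cold ethanol overnight at −20 °C, then stained with PI containing RNase A for 30 min at 37 °C. DNA content was read by flow cytometry. Mean ± SD of phase percentages from three independent experiments.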

[15] = system: A549; assay: Induction of G2/M cell cycle arrest in human A549 cells assessed as decrease in CDK1 expression at 1 to 2.5 uM by Western blot analysis; format: functional, cell-based
How it was run: (§2)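 Cell-cycle arm: A549 whole-cell lysates probed for CDK1 and cyclin B. Lysis in RIPA buffer; 35 µg protein run on 15% SDS-PAGE and blotted to PVDF. Blocked in 5% milk/PBST; primary antibody 1:1000 at 4 °C overnight, HRP secondary 1:20000 for 1 h at room temperature, ECL detection. Densitometry relative to β-actin; three separate experiments.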

[16] = system: A549; assay: Induction of G2/M cell cycle arrest in human A549 cells assessed as decrease in CyclinB1 expression at 1 to 2.5 uM by Western blot analysis; format: functional, cell-based
How it was run: as §2

[17] = system: A549; assay: Induction of apoptosis in human A549 cells assessed as viable cells at 5 uM after 72 hrs by Annexin V-phycoerythrin/7-AAD staining based flow cytometric analysis (reference value: 96.57%); format: functional
[18] = system: A549; assay: Induction of apoptosis in human A549 cells assessed as early apoptotic cells at 5 uM after 72 hrs by Annexin V-phycoerythrin/7-AAD staining based flow cytometric analysis (reference value: 1.13%); format: functional
[19] = system: A549; assay: Induction of apoptosis in human A549 cells assessed as late apoptotic cells at 5 uM after 72 hrs by Annexin V-phycoerythrin/7-AAD staining based flow cytometric analysis (reference value: 1.84%); format: functional
[20] = system: A549; assay: Induction of apoptosis in human A549 cells assessed as necrotic cells at 5 uM after 72 hrs by Annexin V-phycoerythrin/7-AAD staining based flow cytometric analysis (reference value: 0.45%); format: functional
[21] = system: A549; assay: Induction of apoptosis in human A549 cells assessed as viable cells at 1 uM after 72 hrs by Annexin V-phycoerythrin/7-AAD staining based flow cytometric analysis (reference value: 96.57%); format: functional; conditions: A549, 72 h, read-out: Activity
[22] = system: A549; assay: Induction of apoptosis in human A549 cells assessed as early apoptotic cells at 1 uM after 72 hrs by Annexin V-phycoerythrin/7-AAD staining based flow cytometric analysis (reference value: 1.13%); format: functional
[23] = system: A549; assay: Induction of apoptosis in human A549 cells assessed as late apoptotic cells at 1 uM after 72 hrs by Annexin V-phycoerythrin/7-AAD staining based flow cytometric analysis (reference value: 1.84%); format: functional
[24] = system: A549; assay: Induction of apoptosis in human A549 cells assessed as necrotic cells at 1 uM after 72 hrs by Annexin V-phycoerythrin/7-AAD staining based flow cytometric analysis (reference value: 0.45%); format: functional
[25] = system: A549; assay: Induction of apoptosis in human A549 cells assessed as viable cells at 2.5 uM after 72 hrs by Annexin V-phycoerythrin/7-AAD staining based flow cytometric analysis (reference value: 96.57%); format: functional; conditions: A549, 72 h, read-out: Activity
[26] = system: A549; assay: Induction of apoptosis in human A549 cells assessed as early apoptotic cells at 2.5 uM after 72 hrs by Annexin V-phycoerythrin/7-AAD staining based flow cytometric analysis (reference value: 1.13%); format: functional
[27] = system: A549; assay: Induction of apoptosis in human A549 cells assessed as late apoptotic cells at 2.5 uM after 72 hrs by Annexin V-phycoerythrin/7-AAD staining based flow cytometric analysis (reference value: 1.84%); format: functional
[28] = system: A549; assay: Induction of apoptosis in human A549 cells assessed as necrotic cells at 2.5 uM after 72 hrs by Annexin V-phycoerythrin/7-AAD staining based flow cytometric analysis (reference value: 0.45%); format: functional
[29] = system: A549; assay: Induction of apoptosis in human A549 cells assessed as increase in PARP cleavage at 1 to 5 uM after 48 hrs by Western blot analysis; format: functional, cell-based
How it was run: (§3)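 A549 cells treated at the indicated concentrations for 48 h, then blotted for cleaved caspase-3 and cleaved PARP. RIPA lysis; 35 µg protein on 15% SDS-PAGE, transferred to PVDF. Blocked in 5% milk/PBST; primary antibody 1:1000 overnight at 4 °C, HRP secondary 1:20000 for 1 h, ECL. Bands quantified by densitometry versus β-actin; three separate experiments.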

[30] = system: A549; assay: Induction of apoptosis in human A549 cells assessed as increase in caspase-3 cleavage at 1 to 5 uM after 48 hrs by Western blot analysis; format: functional, cell-based
How it was run: as §3

[31] = system: A549; assay: Induction of apoptosis in human A549 cells after 72 hrs by Annexin V-phycoerythrin/7-AAD staining based flow cytometric analysis; format: functional, cell-based

T1 sequence (Q13547 whole entry): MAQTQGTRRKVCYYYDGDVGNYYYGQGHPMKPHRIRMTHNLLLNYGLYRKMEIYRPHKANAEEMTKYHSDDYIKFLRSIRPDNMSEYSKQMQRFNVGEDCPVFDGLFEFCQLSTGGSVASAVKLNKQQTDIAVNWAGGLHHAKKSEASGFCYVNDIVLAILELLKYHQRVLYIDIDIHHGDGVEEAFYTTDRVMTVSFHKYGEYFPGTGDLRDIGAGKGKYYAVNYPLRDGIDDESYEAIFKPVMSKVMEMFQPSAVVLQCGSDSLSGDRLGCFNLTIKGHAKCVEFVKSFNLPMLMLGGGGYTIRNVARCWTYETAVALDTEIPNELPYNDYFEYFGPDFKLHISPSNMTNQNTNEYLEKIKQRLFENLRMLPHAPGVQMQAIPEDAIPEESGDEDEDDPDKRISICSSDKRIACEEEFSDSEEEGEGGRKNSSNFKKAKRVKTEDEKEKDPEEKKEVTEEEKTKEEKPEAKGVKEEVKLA

## COc1ccc(N(Cc2cccc(NC(=O)CCc3ccc(F)cc3)c2)C(=O)CCCCCC(=O)NO)cc1
[1]
  inhibition: 49%

## COc1ccccc1N(Cc1cccc(NC(=O)Cc2ccccc2)c1)C(=O)CCCCCC(=O)NO
[1]
  inhibition: 37%

## CCC(=O)Nc1cccc(CN(C(=O)CCCCCC(=O)NO)c2ccccc2OC)c1
[1]
  inhibition: 22%

## CCNC(=O)c1cccc(CN(C(=O)CCCCCC(=O)NO)c2ccc(O)cc2)c1
[1]
  inhibition: 21%

## COc1ccccc1N(Cc1cccc(C(=O)NCCCCc2ccccc2)c1)C(=O)CCCCCC(=O)NO
[1]
  inhibition: 15%

## COc1ccc(N(Cc2cccc(C(=O)NCCc3ccc(F)cc3)c2)C(=O)CCCCCC(=O)NO)cc1
[2]
  IC50: 0.0023 µM
[3]
  Ratio IC50: 10.9
[4]
  IC50: 7.24 µM
[5]
  IC50: 7.17 µM
[6]
  IC50: 4.05 µM
[7]
  IC50: > 50 µM
[8]
  IC50: > 50 µM
[9]
  IC50: > 20 µM
[1]
  inhibition: 53%

## COc1ccccc1N(Cc1cccc(Br)c1)C(=O)CCCCCC(=O)NO
[1]
  inhibition: 21%

## COc1ccccc1N(Cc1cccc(C(=O)NCCCCc2ccc(F)cc2)c1)C(=O)CCCCCC(=O)NO
[1]
  inhibition: 34%

## COc1ccccc1N(Cc1cccc(C(=O)NCCc2ccc(F)cc2)c1)C(=O)CCCCCC(=O)NO
[1]
  inhibition: 39%

## COc1ccccc1N(Cc1cccc(C(=O)NCc2ccccc2)c1)C(=O)CCCCCC(=O)NO
[1]
  inhibition: 38%

## CCNC(=O)c1cccc(CN(C(=O)CCCCCC(=O)NO)c2ccccc2OC)c1
[1]
  inhibition: 20%

## CCN(CC)C(=O)c1cccc(CN(C(=O)CCCCCC(=O)NO)c2ccccc2OC)c1
[1]
  inhibition: 20%

## CCNC(=O)c1cccc(CN(C(=O)CCCCCC(=O)NO)c2ccc(OC)cc2)c1
[2]
  IC50: 0.0022 µM
[3]
  Ratio IC50: 11.4
[4]
  IC50: 6.87 µM
[5]
  IC50: 6.96 µM
[6]
  IC50: 2.13 µM
[7]
  IC50: > 100 µM
[8]
  IC50: > 100 µM
[9]
  IC50: > 100 µM
[10]
  inhibition: Active
[11]
  Activity: Dose-dependent effect
[12]
  inhibition: Dose-dependent effect
[13]
  inhibition: Dose-dependent effect
[14]
  Activity: 40.3%
[15]
  Activity: Active
[16]
  Activity: Active
[17]; Homo sapiens, A549, 72 h, read-out: Activity
  viability at 5 µM: 17.7%
[18]
  Activity: 23.85%
[19]
  Activity: 57.6%
[20]
  Activity: 0.89%
[21]
  viability at 1 µM: 69.1%
[22]
  Activity: 21.86%
[23]
  Activity: 8.17%
[24]
  Activity: 0.86%
[25]
  viability at 2.5 µM: 42%
[26]
  Activity: 29.35%
[27]
  Activity: 27.09%
[28]
  Activity: 1.54%
[29]
  Activity: Active
[30]
  Activity: Active
[31]
  Activity: Dose-dependent effect
[1]
  inhibition: 51%

## COc1ccc(CCNC(=O)c2cccc(CN(C(=O)CCCCCC(=O)NO)c3ccccc3OC)c2)cc1
[1]
  inhibition: 27%

## O=C(CCCCCCC(=O)Nc1ccccc1)NO [VORINOSTAT]
[14]
  Activity: 24.97%
[17]
  Activity: 23.22%
[18]
  Activity: 16.78%
[19]
  Activity: 58.86%
[20]
  Activity: 1.15%

## COc1ccccc1N(Cc1cccc(C(=O)NCCc2ccccc2)c1)C(=O)CCCCCC(=O)NO
[1]
  inhibition: 38%

## COc1ccccc1N(Cc1cccc(C(=O)NCCCCCc2ccccc2)c1)C(=O)CCCCCC(=O)NO
[1]
  inhibition: 16%

## COc1ccccc1N(Cc1cccc(C(=O)NCCCCCCc2ccccc2)c1)C(=O)CCCCCC(=O)NO
[1]
  inhibition: 4%

## COc1ccccc1N(Cc1cccc(C(=O)NCCc2ccc(Cl)cc2)c1)C(=O)CCCCCC(=O)NO
[1]
  inhibition: 36%
